EBNA-1 inh: EBNA-1 DNA-binding inhibitors, primary screen, biochemical, fluorescence polarization; inhibition, % at 14.8 µM; 300,000 tested, 0.34% active; in the data active = inhibition above about 28%
HCV core dimer: inhibitors of HCV core protein dimerization, primary screen, biochemical, TR-FRET, high-throughput; AID 1899, 2009; inhibition, % at 5 µM; TR-FRET GST/Flag-core106 dimerization, 1536-well; 300,000 tested, 0.33% active;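 active = inhibition above the mean of all tested compounds plus 3 SD, set per screening campaign, cut at about 45% in these data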
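Assay system: tagged HCV core106 pair (GST and Flag); medium: KF-containing HEPES buffer, pH 7.45, DTT, CHAPS, BSA; also added: Eu donor and XL665 acceptor anti-tag antibodies; dosing: 5 µM single dose; timing: compound-protein-antibody incubation 4 h at 22.5 °C; signal: TR-FRET 671 and 617 nm emission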
PP5 primary: PP5 phosphatase inhibitors, primary screen, biochemical, fluorescence; AID 1987, 2009; purified PP5c, OMFP substrate fluorescence; Serine/threonine-protein phosphatase 5 (Homo sapiens), P53041; 320,000 tested, 0.18% active; inhibition, % at 6.7 µM;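 active = inhibition above the campaign's mean inhibition across all tested compounds plus 3 SD, cut at about 9.5% in these data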;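 also: 0% = DMSO only and 100% = 100 µM cantharidin control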
Target sequence (P53041 whole entry, looked up): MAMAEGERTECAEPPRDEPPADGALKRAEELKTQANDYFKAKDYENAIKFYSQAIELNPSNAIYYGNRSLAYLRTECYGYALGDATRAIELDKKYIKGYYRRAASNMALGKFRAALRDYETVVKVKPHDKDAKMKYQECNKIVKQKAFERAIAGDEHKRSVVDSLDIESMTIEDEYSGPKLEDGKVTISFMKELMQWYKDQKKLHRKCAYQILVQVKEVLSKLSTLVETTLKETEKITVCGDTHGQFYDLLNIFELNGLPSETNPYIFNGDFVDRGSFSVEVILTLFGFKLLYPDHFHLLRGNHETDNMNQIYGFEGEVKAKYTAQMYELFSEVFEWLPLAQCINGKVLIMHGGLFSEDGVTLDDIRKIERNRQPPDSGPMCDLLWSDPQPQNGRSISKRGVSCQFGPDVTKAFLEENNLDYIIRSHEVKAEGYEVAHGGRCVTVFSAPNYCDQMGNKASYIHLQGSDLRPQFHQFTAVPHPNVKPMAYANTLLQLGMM
PP1 inh: PP1-alpha phosphatase inhibitors, primary screen, counter-screen for PP5 inhibitor project, biochemical, fluorescence, OMFP substrate, single point; Serine/threonine-protein phosphatase PP1-alpha catalytic subunit (Homo sapiens), P62136; purified PP1alpha; inhibition, % at 6.7 µM; 320,000 tested, 0.9% active;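 active = inhibition above the mean inhibition of all tested compounds plus 3 SD, computed separately for each screening campaign, cut at about 15% in these data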
ZTA counter: counter-screen for EBNA-1 inhibitors: inhibitors of Epstein-Barr virus ZTA; inhibition, % at 11 µM; AID 2234; 320,000 tested, 0.15% active; ZTA-DNA binding, fluorescence polarization; P03206; in the data active = inhibition above about 33%
Starred values were filed as active, the others as inactive; / = not tested or not shown. A selection: hits, their analogues and other compounds. The true share with any hit is near 1.7%.

SMILES | EBNA-1 inh | HCV core dimer | PP5 primary | PP1 inh | ZTA counter
Cc1ccc(N2C(=O)C3C(C2=O)C(C(=O)c2ccc(Cl)cc2)N2CCCC32)cc1 (stereo not given) | -6.0 | 61.8* | 0.6 | -0.4 | -14.1
CCCOc1ccc(/C=N/NC(=S)Nc2ccccc2[N+](=O)[O-])c(O)c1 | 6.8 | 1.1 | 0.0 | 15.4* | -1.9
CCCCCN(C(=O)CCC(=O)OCC(=O)N(C)c1ccccc1)c1c(N)n(CCCC)c(=O)[nH]c1=O | -4.9 | 0.7 | -0.6 | -4.1 | -2.1
Cc1ccccc1NC(=S)NC(=O)/C=C/c1ccco1 | 14.2 | 1.7 | 1.7 | 2.5 | -2.7
CCN=C1SC(C(=O)Nc2cccc(Br)c2)CC(=O)N1CC (stereo not given) | -2.2 | -3.5 | 2.5 | 0.2 | 5.4
O=C(CSc1nc2ccccc2c(=O)n1-c1ccccc1)c1c[nH]c2ccccc12 | 37.2* | -5.9 | 2.4 | 6.2 | -1.9
O=C(Nc1nc(-c2cccs2)c(-c2ccccc2)s1)c1ccco1 | 3.7 | -38.6 | 3.1 | -1.5 | -0.2
O=C(O)CSc1cc(C(=O)c2cc(F)ccc2O)cn2c(=O)c3c(-c4ccccc4)csc3nc12 | 14.8 | 51.8* | 4.5 | 17.4* | 24.4
CCSc1nnc(NC(=O)CCCOc2ccc(C)cc2)s1 | 11.2 | 11.5 | -0.1 | -1.2 | 7.3
CCc1ccc(/C=C2/C(=O)NC(=O)N2C(C)=O)cc1 | -0.9 | 1.4 | 0.4 | -3.7 | 2.2
COc1ccccc1OCCCOc1cccc(/C=C2\SC(=O)NC2=O)c1 | 5.2 | 11.5 | 2.0 | 15.9* | 4.8
CC1CC1C(=O)Nc1nc(-c2cccs2)c(-c2cccs2)s1 (stereo not given) | 2.0 | 50.5* | 1.3 | -1.8 | 4.7
O=C(Nc1nccs1)c1cc(-c2ccco2)nc2ccccc12 | -3.3 | 84.2* | 1.4 | 8.5 | 9.3
O=c1oc2ccccc2nc1/C=C(O)/C=C/c1ccc(F)cc1 | 3.4 | -0.2 | 3.1 | 8.3 | 18.5
S=c1[nH]c2ccccc2n2cccc12 | 6.0 | 55.4* | 3.5 | 1.2 | 1.6
Clc1cccc(Cl)c1C[n+]1ccc2ccccc2c1 | 6.8 | -2.1 | -1.3 | -3.2 | 8.1
C/C(=N/Nc1ccnc2cc(Cl)ccc12)c1ccc(N)cc1 | -3.2 | -0.1 | 0.3 | 16.9* | 1.6
COc1ccc(Oc2nc(-c3ccccn3)nc3ccccc23)cc1 | 10.6 | -0.3 | -1.5 | 15.0 | -1.2
O=C(Nc1nc(-c2ccccn2)cs1)c1cc2ccccc2o1 | -4.7 | 4.3 | -1.7 | 10.3 | 7.6
O=C(Cn1c(=O)n(Cc2ccco2)c(=O)c2c3c(sc21)CCCCC3)Nc1ccccc1 | -8.4 | 56.2* | 5.5 | 7.6 | 10.0
COc1cccc(C(=O)NC2CC3CCCC(C2)N3S(=O)(=O)c2ccccc2)c1 (stereo not given) | 1.8 | 6.3 | -1.9 | -2.5 | 13.5
Cc1ccc(C)c(OCCC(=O)NNC(=O)c2cc(C)oc2C)c1 | / | / | 2.3 | -3.4 | -5.5
O=C(Nc1nnc(C2CC2)s1)C1Cc2ccccc2CN1C(=O)c1ccco1 (stereo not given) | -4.6 | 54.3* | 3.5 | -1.9 | -17.1
CC(C)c1ccc(-c2c(C#N)c(N)nc(SCC(=O)N3CCCCC3)c2C#N)cc1 | 10.5 | 46.6* | -0.1 | -2.7 | -0.6
Cc1cccc2c(N=NC(=O)c3ccc(NS(=O)(=O)c4cccs4)cc3)c(O)[nH]c12 | / | / | 2.5 | 16.3* | -8.5
SMILES | EBNA-1 inh | HCV core dimer | PP5 primary | PP1 inh | ZTA counter
Cc1cccc(Nc2nn3c(=O)c4ccccc4nc3s2)c1 | 4.1 | 68.8* | 2.2 | 6.0 | -17.7
O=C(NCc1ccccc1)c1ccc2nccnc2c1 | -0.1 | -0.9 | -0.5 | -1.4 | 0.0
Cc1ccc(-c2cc(C(=O)NCc3ccco3)c3ccccc3n2)o1 | -13.6 | 66.4* | -3.8 | 15.3* | -12.8
CCC(c1nnnn1CCc1ccccc1)N(Cc1ccco1)Cc1cc2c(C)ccc(C)c2[nH]c1=O (stereo not given) | 0.2 | 18.7 | 1.3 | 15.9* | -1.9
Cc1ccc(OCC(=O)Nc2oc(-c3ccccc3)c(-c3ccccc3)c2C#N)cc1 | -0.8 | 47.1* | 4.5 | 10.1 | 7.8
C=CCn1c(SCC(=O)c2ccc(CNC(C)=O)o2)nc2scc(C3CC3)c2c1=O | 7.3 | 48.4* | 1.0 | 2.7 | 6.1
COc1ccccc1/C=C/C=N/n1c(-c2ccc(F)cc2)n[nH]c1=S | 11.1 | 14.3 | 0.0 | -2.6 | 4.4
N#CCCn1c(SCC(=O)c2c[nH]c3ccccc23)nc2ccccc21 | -7.2 | 12.6 | 5.0 | 1.8 | -5.1
COc1ccccc1/C=C/C1(C(=O)NC2CCCC2)CC(=O)N1c1ccccc1 (stereo not given) | 2.0 | 2.9 | 1.1 | -1.3 | -14.2
Cc1c(N2C(=O)c3ccc4c5c(ccc(c35)C2=O)CC4)c(=O)n(-c2ccccc2)n1C | 0.8 | 81.7* | 1.8 | 10.5 | -16.4
O=C(Nc1ccccc1C(F)(F)F)c1cc(-c2ccccc2O)on1 | -11.6 | 1.7 | 1.1 | 16.1* | 6.0
Cc1ccc(S(=O)(=O)N2CCCC2C(=O)NCc2ccccc2F)cc1 (stereo not given) | -6.2 | 2.2 | 1.0 | -0.3 | 4.9
Cc1ccc(N=C2NC(=O)/C(=C/C=C/c3ccco3)S2)cc1 | 2.2 | 59.2* | 1.2 | 7.2 | -3.7
CCCNC(=O)COc1ccc(S(=O)(=O)Nc2ccc(C)cc2)cc1 | -0.3 | -3.5 | 1.8 | 1.6 | 1.0
CCOC(=O)Cc1nc(-c2cccc(C(F)(F)F)c2)no1 | -0.4 | -1.7 | -0.8 | -2.2 | 2.4
CCN(CC)CC(C)CNC(=O)C1(O)c2ccccc2NC(=O)N1c1ccc(Cl)c(Cl)c1 (stereo not given) | 4.3 | 2.0 | 2.2 | 15.4* | -3.5
O=C(NC(=S)Nn1cnc2c(cnn2-c2ccccc2)c1=O)c1ccc(Oc2ccccc2)cc1 | 31.0* | 23.5 | -0.5 | -2.4 | -0.7
C#CCCc1cscc1/C=[N+](\[O-])c1ccc(C(=O)OCC)cc1 | / | / | -1.5 | 15.3* | 13.7
Cc1ccc(C(=O)C2=C(O)C(=O)N(Cc3cccnc3)C2c2ccc(N(C)C)cc2)o1 (stereo not given) | 1.6 | 5.5 | -1.1 | 3.6 | -0.1
Cc1ccc(-c2nc3ccccc3o2)cc1NC(=S)NC(=O)/C=C/c1ccco1 | 0.6 | 55.7* | 1.1 | 0.5 | 9.1
CCC(C)N(C(=O)COC(=O)c1ccccc1SCC(=O)N1CCCC1)C1CCS(=O)(=O)C1 (stereo not given) | 5.5 | -0.8 | 1.2 | -6.9 | -1.3
COc1cc(C=O)ccc1OCCOCCOc1ccc(Cl)cc1 | 1.2 | 3.9 | 3.0 | 2.7 | -0.9
Cc1cccc(NC(=O)CSc2nnc(-c3cc(C)[nH]n3)n2N)c1 | 1.6 | 7.9 | 0.8 | -4.2 | -13.0
Cc1cccc2cc3c(nc12)SC(=NCC1CCCO1)N(Cc1ccco1)C3 (stereo not given) | 13.1 | 78.6* | 2.7 | 11.7 | -0.6
